From ChEMBL document CHEMBL1938395, “New benzimidazole derivatives as antiplasmodial agents and plasmepsin inhibitors: synthesis and analysis of structure-activity relationships” (Bioorg Med Chem Lett, 2012)

Experiments:
[1] = biological target: Plasmepsin II (Plasmodium falciparum, UniProt P46925); assay: Inhibition of Plasmodium falciparum plasmepsin-2 using DABCYL-Glu-Arg-Nle-Phe-Leu-Ser-Phe-Pro-EDANS as substrate by FRET analysis
Method in brief: (§1)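 Enzyme (plasmepsin II or cathepsin D) at 1.2 nM with 1.0 µM FRET substrate in 0.1 M sodium acetate pH 5.0, 10% glycerol, 0.01% Tween 20. Compounds were dissolved in DMSO and added before substrate, at 5.0% final DMSO. Fluorescence was read at excitation 336 nm and emission 490 nm. Triplicates.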

[2] = tested on: Plasmodium falciparum; assay: Antiplasmodial activity against late ring stage Plasmodium falciparum HB3 assessed as [3H]hypoxanthine incorporation after 24 hrs by scintillation counting; type: functional, organism-based
Method in brief: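 Late ring stage cultures at 0.5% parasitemia were exposed to a range of compound concentrations in hypoxanthine-free rich medium for 42 h. 0.5 µCi [3H]hypoxanthine was then added and incubation continued for 24 h. Cells were harvested on glass fiber paper and counted by scintillation. Percent inhibition of uptake versus concentration was fitted with a modified dose–response logistic equation for IC50.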

[3] = biological target: Cathepsin D (Homo sapiens, UniProt P07339); assay: Inhibition of human cathepsin D using DABCYL-Glu-Arg-Nle-Phe-Leu-Ser-Phe-Pro-EDANS as substrate by FRET analysis; method in brief: as §1
Sequence of Cathepsin D (P07339 65-162 limits assumed): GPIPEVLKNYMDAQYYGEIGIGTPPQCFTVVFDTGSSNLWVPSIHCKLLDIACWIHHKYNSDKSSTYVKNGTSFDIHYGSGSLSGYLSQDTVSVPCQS
Sequence of Cathepsin D (P07339 169-412 limits assumed): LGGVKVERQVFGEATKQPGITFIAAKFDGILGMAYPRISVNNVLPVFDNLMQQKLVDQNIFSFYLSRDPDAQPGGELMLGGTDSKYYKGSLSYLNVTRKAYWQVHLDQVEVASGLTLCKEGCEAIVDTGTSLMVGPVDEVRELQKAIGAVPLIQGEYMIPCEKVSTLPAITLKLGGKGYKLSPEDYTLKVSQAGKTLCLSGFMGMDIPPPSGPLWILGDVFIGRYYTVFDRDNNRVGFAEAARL

[4] = tested on: Plasmodium falciparum; assay: Antiplasmodial activity against late ring stage Plasmodium falciparum HB3 after 1 hr by acridine orange staining-based flow cytometric analysis; type: functional, organism-based; conditions: HB3, 1 h

Sequence of Plasmepsin II (P46925 whole entry): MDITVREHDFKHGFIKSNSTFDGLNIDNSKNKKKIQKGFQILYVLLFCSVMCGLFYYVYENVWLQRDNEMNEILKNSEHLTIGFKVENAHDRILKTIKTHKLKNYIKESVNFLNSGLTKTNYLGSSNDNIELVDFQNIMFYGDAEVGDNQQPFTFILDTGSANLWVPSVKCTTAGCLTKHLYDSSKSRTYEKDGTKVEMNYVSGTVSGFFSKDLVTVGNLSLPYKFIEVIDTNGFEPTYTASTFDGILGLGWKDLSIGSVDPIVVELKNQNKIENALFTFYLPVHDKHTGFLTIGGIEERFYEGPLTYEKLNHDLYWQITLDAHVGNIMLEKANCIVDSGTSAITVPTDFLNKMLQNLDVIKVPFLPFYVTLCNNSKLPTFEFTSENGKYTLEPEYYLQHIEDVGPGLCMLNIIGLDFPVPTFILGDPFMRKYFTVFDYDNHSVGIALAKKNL

Structure (SMILES): O=C(Cn1c(-c2ccccn2)nc2ccccc21)c1ccc([N+](=O)[O-])cc1
- IC50 [1]: 30.5 µM
- IC50 [2]: 2.1 µM
- IC50 [3]: 17.8 µM

Structure (SMILES): O=C(Cn1c(-c2ccccn2)nc2ccccc21)c1ccccc1[N+](=O)[O-]
- IC50 [1]: 30.6 µM
- IC50 [2]: ≥ 3 µM
- IC50 [3]: 39.2 µM

Structure (SMILES): O=C(Cn1c(-c2ccccn2)nc2ccccc21)c1ccc(F)cc1
- IC50 [1]: 10 µM
- IC50 [2]: 3 µM
- IC50 [3]: 31.9 µM

Structure (SMILES): O=C(Cn1c(-c2ccccn2)nc2ccccc21)c1ccc(-c2ccccc2)cc1
- IC50 [1]: 14.7 µM
- IC50 [2]: 0.16 µM
- IC50 [3]: 2 µM
- IC50 [4]: 0.166 µM

Structure (SMILES): O=C(Cn1c(-c2ccccn2)nc2ccccc21)c1ccccc1
- IC50 [1]: 10 µM
- IC50 [2]: ≥ 3 µM
- IC50 [3]: 39.2 µM

Structure (SMILES): O=C(Cn1c(-c2ccccn2)nc2ccccc21)c1ccc(F)cc1F
- IC50 [1]: 48 µM
- IC50 [2]: ≥ 3 µM
- IC50 [3]: 44.5 µM

Structure (SMILES): O=C(Cn1c(-c2ccccn2)nc2ccccc21)c1ccc(O)c(O)c1
- IC50 [1]: 19.6 µM
- IC50 [2]: ≥ 3 µM
- IC50 [3]: 28.5 µM

Structure (SMILES): O=C(Cn1c(-c2ccccn2)nc2ccccc21)c1ccc(Cl)cc1
- IC50 [1]: 21.2 µM
- IC50 [2]: 0.7 µM
- IC50 [3]: 31.9 µM

Structure (SMILES): COc1ccc(OC)c(C(=O)Cn2c(-c3ccccn3)nc3ccccc32)c1
- IC50 [1]: 34 µM
- IC50 [2]: ≤ 3 µM
- IC50 [3]: 21.2 µM

Structure (SMILES): O=C(Cn1c(-c2ccccn2)nc2ccccc21)c1cccc([N+](=O)[O-])c1
- IC50 [1]: 20.4 µM
- IC50 [2]: ≥ 3 µM
- IC50 [3]: 21.2 µM

Structure (SMILES): COc1ccc(C(=O)Cn2c(-c3ccccn3)nc3ccccc32)cc1
- IC50 [1]: 37.7 µM
- IC50 [2]: ≤ 3 µM
- IC50 [3]: 14.2 µM
